ChEMBL document CHEMBL2062391, “Antiausterity agents from Uvaria dac and their preferential cytotoxic activity against human pancreatic cancer cell lines in a nutrient-deprived condition” (J Nat Prod, 2012)
Active and inactive are the calls of the source. No cut-off for these calls is given here.

Legend:
PSN1 [1] = assay: Cytotoxicity against human PSN1 cells grown in nutrient-rich medium after 24 hrs by WST8 assay; assay type: cell-based; conditions: psn1, 24 h
Procedure, shortened: (§1)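 Cells seeded at 2 × 10^4/well and grown 24 h in fresh DMEM or RPMI-1640 at 37 °C, 5% CO2. After a PBS wash, the medium was replaced with serially diluted samples in DMEM (nutrient-rich) or NDM. After 24 h, DMEM with 10% WST-8 solution was added. A450 was read after 3 h. Viability (%) was taken from the mean of three wells, blank-corrected against the control. PC50 is 50% kill in NDM without toxicity in DMEM.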

MIA PaCa-2 [2] = assay: Cytotoxicity against human MIAPaCa2 cells grown in nutrient-rich medium after 24 hrs by WST8 assay; assay type: cell-based; conditions: mia paca-2, 24 h; procedure, shortened: as §1
MIA PaCa-2 [3] = assay: Cytotoxicity against human MIAPaCa2 cells grown in nutrient-deprived medium after 24 hrs by WST8 assay; assay type: functional; procedure, shortened: as §1
[4] = Cytotoxicity against human KLM1 cells grown in nutrient-rich medium after 24 hrs by WST8 assay; assay type: cell-based; conditions: klm1, 24 h; procedure, shortened: as §1
PANC-1 [5] = assay: Cytotoxicity against human PANC1 cells grown in nutrient-rich medium after 24 hrs by WST8 assay; assay type: cell-based; conditions: panc-1, 24 h; procedure, shortened: as §1
[6] = (§2) Cytotoxicity against human KLM1 cells grown in nutrient-deprived medium after 24 hrs by WST8 assay; assay type: functional; procedure, shortened: as §1
PSN1 [7] = assay: Cytotoxicity against human PSN1 cells grown in nutrient-deprived medium after 24 hrs by WST8 assay; assay type: functional; procedure, shortened: as §1
PANC-1 [8] = assay: Cytotoxicity against human PANC1 cells grown in nutrient-deprived medium after 24 hrs by WST8 assay; assay type: functional; procedure, shortened: as §1
PANC-1 [9] = assay: Induction of morphological changes in human PANC1 cells assessed as loss of cellular content at 25 uM after 24 hrs by inverted-phase contrast microscopic analysis; assay type: functional, cell-based
Procedure, shortened: (§3)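 Cells (1 × 10^6) were seeded in 60 mm dishes and attached over 24 h in a humidified CO2 incubator. They were washed twice with PBS and treated at 25 μM in DMEM or NDM, alongside controls. After 24 h, cells were viewed by phase-contrast on an inverted microscope with a 40× objective and photographed.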

PANC-1 [10] = assay: Induction of morphological changes in human PANC1 cells assessed as rounding of cells at 25 uM after 24 hrs by inverted-phase contrast microscopic analysis; assay type: functional, cell-based; procedure, shortened: as §3
KLM1 = assay: as §2; assay type: functional; procedure, shortened: as §1
PANC-1 [11] = assay: Induction of morphological changes in human PANC1 cells assessed as plasma membrane rupture at 25 uM after 24 hrs by inverted-phase contrast microscopic analysis; assay type: functional, cell-based; procedure, shortened: as §3

| Structure (SMILES) | Activity (PSN1 [1]) | Activity (MIA PaCa-2 [2]) | PC50 (MIA PaCa-2 [3]) | Activity [4] | Activity (PANC-1 [5]) | PC50 [6] | PC50 (PSN1 [7]) | PC50 (PANC-1 [8]) | Activity (PANC-1 [9]) | Activity (MIA PaCa-2 [3]) | Activity (PANC-1 [10]) | Activity (KLM1) | Activity (PSN1 [7]) | Activity (PANC-1 [8]) | Activity (PANC-1 [11]) |
| --- | --- | --- | --- | --- | --- | --- | --- | --- | --- | --- | --- | --- | --- | --- | --- |
| C/C(=C\COC(=O)/C=C/c1ccccc1)COC(=O)c1ccccc1 [UVARIDACANE B] | Non-toxic | Non-toxic | 57.8 µM | Non-toxic | Non-toxic | >200 µM | 143 µM | 134 µM | – | – | – | – | – | – | – |
| CC(=O)O[C@H]1C(COC(=O)c2ccccc2)=C[C@@H](O)[C@@H](O)[C@H]1OC(=O)c1ccccc1 [UVARIDACOL A] | Non-toxic | Non-toxic | 192 µM | Non-toxic | Non-toxic | 83 µM | 173 µM | 102 µM | – | – | – | – | – | – | – |
| CC(=O)O[C@@H]1C(COC(=O)c2ccccc2)=C[C@H]2O[C@H]2[C@H]1OC(=O)c1ccccc1 [UVARIDAPOXIDE A] | Non-toxic | Non-toxic | 100 µM | Non-toxic | Non-toxic | 159 µM | 80.1 µM | 112 µM | – | – | – | – | – | – | – |
| O=C(OC[C@@]1(O)C(=O)C=C[C@H]2[C@@H]1[C@H]1C=C[C@@H]2C(=O)[C@]1(O)COC(=O)c1ccccc1)c1ccccc1 | Non-toxic | Non-toxic | 17.5 µM | Non-toxic | Non-toxic | 32.7 µM | 32.6 µM | 14.5 µM | Active | Dose-dependent effect | Active | Dose-dependent effect | Dose-dependent effect | Dose-dependent effect | Active |
| C/C(=C\COC(=O)c1ccccc1)COC(=O)c1ccccc1 [UVARIDACANE A] | Non-toxic | Non-toxic | 56.3 µM | Non-toxic | Non-toxic | 122 µM | 96.5 µM | 72.3 µM | – | – | – | – | – | – | – |
| CO[C@@H]1C=C(COC(=O)c2ccccc2)[C@H](OC(C)=O)[C@H](OC(=O)c2ccccc2)[C@@H]1O [UVARIDACOL B] | Non-toxic | Non-toxic | 147 µM | Non-toxic | Non-toxic | >200 µM | 158 µM | 69.8 µM | – | – | – | – | – | – | – |
| COc1ccccc1COC(=O)c1ccccc1 | Non-toxic | Non-toxic | 131 µM | Non-toxic | Non-toxic | >200 µM | 185 µM | 137 µM | – | – | – | – | – | – | – |
| Nc1ccn([C@@H]2O[C@H](CO)[C@@H](O)C2(F)F)c(=O)n1 [GEMCITABINE] | Non-toxic | Non-toxic | >200 µM | Non-toxic | Non-toxic | >200 µM | >200 µM | >200 µM | – | – | – | – | – | – | – |
| O=C(OCC1=C[C@H](O)[C@H](O)[C@@H](OC(=O)c2ccccc2)[C@@H]1O)c1ccccc1 [UVARIDACOL C] | Non-toxic | Non-toxic | 115 µM | Non-toxic | Non-toxic | – | 152 µM | 72.9 µM | – | – | – | – | – | – | – |
| COc1cc(C[C@H]2C(=O)OC[C@@H]2Cc2ccc(OC)c(OC)c2)ccc1O [ARCTIGENIN] | Non-toxic | Non-toxic | 0.67 µM | Non-toxic | Non-toxic | 1.5 µM | 1.9 µM | 1.7 µM | – | – | – | – | – | – | – |
